Test results taken from ChEMBL document CHEMBL1155879, “Identification and validation of human DNA ligase inhibitors using computer-aided drug design” (J Med Chem, 2008).
pIC50, pKi: −log10 of the molar value. Calls of active or inactive are those of the source. The rule behind the calls is not given here.

Legend:
DNA ligase 1 [1] = biological target: T1, DNA ligase 1 (Homo sapiens, UniProt P18858); assay: Inhibition of human recombinant DNA ligase 1 at 100 uM by fluorescence energy transfer-based DNA joining assay relative to control
Method in brief: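 Fluorescence energy transfer joining of a nicked DNA substrate (10 pmol) by purified recombinant hLigI (0.25 pmol), run in duplicate with or without 100 µM candidate inhibitor.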

[2] = Partition coefficient, log P of the compound; format: physicochemical; conditions: octanol/water
[3] = Growth inhibition of human MCF10A cells at 50 uM by MTT assay relative to control; format: cell-based; conditions: MCF-10A
HCT-116 = assay: Growth inhibition of human HCT116 cells at 50 uM by MTT assay relative to control; format: functional, cell-based
DNA ligase 1 [4] = biological target: T1, DNA ligase 1; assay: Inhibition of human recombinant DNA ligase 1 by radioactive gel-based ligation assay
Method in brief: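 A 25-mer and a 5′-[32P]-labeled 18-mer were annealed to a complementary 44-mer to give a centrally nicked duplex. Labeled substrate (0.5 pmol) and hLigI (0.02 pmol) in ligation buffer were incubated with varying inhibitor concentrations for 30 min at 25 °C. Products were resolved on gels, and IC50 was derived from the concentration-dependence.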

DNA = assay: Inhibition of ethidium bromide binding to DNA at 100 uM
DNA ligase 1 [5] = biological target: T1, DNA ligase 1; assay: Inhibition of human recombinant DNA ligase 1 in presence of 0.1% Triton X-100 by fluorescence energy transfer-based DNA joining assay relative to control
DNA ligase 1 [6] = biological target: T1, DNA ligase 1; assay: Inhibition of human recombinant DNA ligase 1 using nicked DNA substrate by kinetic assay
Method in brief: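 Initial ligation rates were measured with hLigI (0.05 pmol) and fluorescent nicked DNA substrate (0.5–100 pmol) at various inhibitor concentrations. Ki came from Lineweaver–Burk double-reciprocal plots and curve fitting.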

T1 sequence (P18858 whole entry): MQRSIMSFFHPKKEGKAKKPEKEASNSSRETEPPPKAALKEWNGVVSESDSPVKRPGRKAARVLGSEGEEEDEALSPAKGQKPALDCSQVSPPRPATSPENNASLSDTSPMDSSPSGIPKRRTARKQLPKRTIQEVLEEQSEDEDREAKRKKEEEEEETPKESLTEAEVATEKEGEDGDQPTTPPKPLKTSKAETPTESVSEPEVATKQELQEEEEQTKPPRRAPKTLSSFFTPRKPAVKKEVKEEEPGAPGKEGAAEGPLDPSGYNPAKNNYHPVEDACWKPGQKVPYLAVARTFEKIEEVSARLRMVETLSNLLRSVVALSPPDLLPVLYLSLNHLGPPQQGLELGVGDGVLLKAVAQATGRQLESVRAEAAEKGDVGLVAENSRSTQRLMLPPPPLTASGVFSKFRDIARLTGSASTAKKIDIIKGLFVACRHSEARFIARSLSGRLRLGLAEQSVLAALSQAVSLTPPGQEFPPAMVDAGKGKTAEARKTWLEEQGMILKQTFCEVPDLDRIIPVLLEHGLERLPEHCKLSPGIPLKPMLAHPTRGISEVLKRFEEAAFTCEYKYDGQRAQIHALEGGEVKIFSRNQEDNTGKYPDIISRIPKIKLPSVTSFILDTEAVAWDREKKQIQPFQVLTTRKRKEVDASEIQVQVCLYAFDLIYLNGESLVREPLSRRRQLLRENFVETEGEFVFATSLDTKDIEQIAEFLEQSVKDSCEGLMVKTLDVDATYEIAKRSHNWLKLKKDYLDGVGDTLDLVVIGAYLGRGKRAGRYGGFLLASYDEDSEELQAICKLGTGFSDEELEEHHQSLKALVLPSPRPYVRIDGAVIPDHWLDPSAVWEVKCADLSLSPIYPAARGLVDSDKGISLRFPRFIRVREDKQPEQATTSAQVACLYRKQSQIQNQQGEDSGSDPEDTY

| SMILES | inhibition (DNA ligase 1 [1]) | logP [2] | pIC50 (DNA ligase 1 [4]) | Activity (DNA) | Activity (DNA ligase 1 [5]) | pKi (DNA ligase 1 [6]) | inhibition (DNA ligase 1 [5]; concentration not given here) | growth inhibition [3] | growth inhibition (HCT-116) |
| --- | --- | --- | --- | --- | --- | --- | --- | --- | --- |
| NS(=O)(=O)c1ccc(CCNC(=O)CCS(=O)(=O)c2ccc(Br)cc2)cc1 | 53.4% | 1.42 | 5.10 |  | Active |  |  |  |  |
| O=C(c1ccc(O)cc1)c1ccccc1O | 50.7% | 3.04 | 4.60 |  | Active |  |  |  |  |
| O=c1[nH]ncc(N/N=C\c2ccc(O)c([N+](=O)[O-])c2)c1Cl | 59.8% | 4.84 | 4.92 | inactive |  |  |  | 70% | 40% |
| O=C(O)CSc1cc(Cl)c2nonc2c1[N+](=O)[O-] | 60.6% | 2.15 | 4.89 |  | Active |  |  | 40% |  |
| O=C1Nc2c(C(=O)O)cccc2C1=O | 59.3% | 0.24 | 5.40 |  | Active | 5.40 |  |  |  |

Second part, led by results:

| inhibition (DNA ligase 1 [1]) | logP [2] | pIC50 (DNA ligase 1 [4]) | Activity (DNA) | Activity (DNA ligase 1 [5]) | pKi (DNA ligase 1 [6]) | inhibition (DNA ligase 1 [5]; concentration not given here) | SMILES | growth inhibition [3] | growth inhibition (HCT-116) |
| --- | --- | --- | --- | --- | --- | --- | --- | --- | --- |
| 78.3% | 4.91 | 5.10 | inactive |  |  |  | Cc1c(Br)cc(NCC(=O)N/N=C\c2cc([N+](=O)[O-])ccc2O)cc1Br | 70% | 70% |
| 60.5% | 1.92 | 5.00 |  | Active |  |  | CSc1ccc(C(=O)O)s1 |  |  |
| 91% | 1.87 | 6.22 |  | Active |  |  | Cc1oc(C(=O)O)cc1CSCc1cc(C(=O)O)c(C)o1 |  |  |
| 52.5% | 1.78 | 4.60 |  |  |  | 39% | COc1ccc(-c2cnc3c(O)nc(O)nc3n2)cc1 | 70% | 40% |
